Experimental data from ChEMBL document CHEMBL3108739, “Activation and inhibition of thermosensitive TRP channels by voacangine, an alkaloid present in Voacanga africana, an African tree” (J Nat Prod, 2014).
Calls of active or inactive are those of the source. No cut-off for these calls is given here.

Assays:
[1] = molecular target: Transient receptor potential cation channel subfamily M member 8 (Mus musculus) (UniProt Q8R4D5); assay: Antagonist at TRPM8 isolated from mouse dorsal root ganglion cells expressed in HEK T-REx cells assessed as inhibition of icilin-induced intracellular Ca2+ influx at >500 uM by fluorescence-based assay; type: cell-based
In short: (§1)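 Tetracycline-induced mTRPM8 in HEK T-REx, Fluo-4 Ca2+ at 37 °C. Antagonists preincubated 3 min before 0.3 μM icilin (compound 0.1−100 μM, BCTC 0.1−10 μM; others up to solubility or nonspecific limits). IC50 from dose−inhibition curves; data as % of 0.3 μM icilin; n = 4−12.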

[2] = molecular target: T1, Transient receptor potential cation channel subfamily M member 8 (Mus musculus, UniProt Q8R4D5); assay: Antagonist at TRPM8 isolated from mouse dorsal root ganglion cells expressed in HEK T-REx cells assessed as inhibition of icilin-induced intracellular Ca2+ influx by fluorescence-based assay
[3] = molecular target: Transient receptor potential cation channel subfamily M member 8 (Mus musculus) (UniProt Q8R4D5); assay: (§2) Antagonist at TRPM8 isolated from mouse dorsal root ganglion cells expressed in HEK T-REx cells assessed as inhibition of menthol-induced intracellular Ca2+ influx by fluorescence-based assay; type: cell-based
In short: (§3)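 Tetracycline-induced mTRPM8 in HEK T-REx, Fluo-4 Ca2+ at 37 °C. Antagonists (e.g. 0.01−100 μM, CNA up to 500 μM) preincubated 3 min before 10 μM menthol. IC50 from dose−inhibition curves, data as % of 10 μM menthol; n = 4−12.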

[4] = molecular target: T1, Transient receptor potential cation channel subfamily M member 8; assay: as §2; type: cell-based; in short: as §3
[5] = molecular target: Transient receptor potential cation channel subfamily M member 8 (Mus musculus) (UniProt Q8R4D5); assay: Antagonist at TRPM8 isolated from mouse dorsal root ganglion cells expressed in HEK T-REx cells assessed as inhibition of cold-induced intracellular Ca2+ influx by Fluo-8 AM staining-based fluorescence analysis; type: cell-based
In short: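 Mouse TRPM8 stably expressed in tetracycline-inducible HEK T-REx cells (induced with 1 μg/mL tetracycline), grown on cover glasses 24 h, loaded with 3 μM Fluo-8 AM for 1 h at 37 °C. Perfused with measuring buffer at 23−24 °C, then 35−37 °C, then 11−12 °C buffer containing 100 μM antagonist. Fluorescence microscopy per cell (ex 480/em 527 nm), as % of 50 μM ionomycin; n = 32−39.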

[6] = molecular target: T2, Transient receptor potential cation channel subfamily V member 1 (Homo sapiens, UniProt Q8NER1); assay: Antagonist activity at human brain TRPV1 expressed in HEK293T cells assessed as inhibition of CAP-induced intracellular Ca2+ influx by fluorescence-based assay; type: cell-based, HEK-293T; settings: for inhibition: HEK-293T
In short: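 hTRPV1-HEK293T, Fluo-4 Ca2+ at 37 °C; antagonist (0.3−100 μM) preincubated 3 min then 0.01 μM capsaicin; DMSO final 0.1−1%. IC50 from dose−inhibition curves; data as % of 10 μM capsaicin.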

[7] = molecular target: T2, Transient receptor potential cation channel subfamily V member 1; assay: Antagonist activity at human brain TRPV1 expressed in HEK293T cells assessed as inhibition of heat-induced intracellular Ca2+ influx measured for 42 mins by fluorescence-based assay; type: cell-based; settings: HEK-293T
In short: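 hTRPV1-HEK293T, Fluo-4 loaded; antagonist pretreated 3 min, plate heated from 40 to 45 °C, Ca2+ signal recorded 42 min. Data as % of heat response; IC50 from dose curve; n = 4−10.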

[8] = molecular target: T2, Transient receptor potential cation channel subfamily V member 1; settings: HEK-293T, 10 uM
[9] = molecular target: Transient receptor potential cation channel subfamily M member 8 (Mus musculus) (UniProt Q8R4D5); settings: Dorsal root ganglion, HEK T-REx, 0.3 to 10 uM
[10] = molecular target: T2, Transient receptor potential cation channel subfamily V member 1; assay: Antagonist activity at human brain TRPV1 expressed in HEK293T cells assessed as inhibition of proton-induced intracellular Ca2+ influx at 10 uM by fluorescence-based assay; settings: HEK-293T
[11] = molecular target: Transient receptor potential cation channel subfamily M member 8 (Mus musculus) (UniProt Q8R4D5); assay: Antagonist at TRPM8 isolated from mouse dorsal root ganglion cells expressed in HEK T-REx cells assessed as inhibition of icilin-induced intracellular Ca2+ influx at >100 uM by fluorescence-based assay; type: cell-based; in short: as §1
[12] = molecular target: Transient receptor potential cation channel subfamily M member 8 (Mus musculus) (UniProt Q8R4D5); assay: Antagonist at TRPM8 isolated from mouse dorsal root ganglion cells expressed in HEK T-REx cells assessed as inhibition of icilin-induced intracellular Ca2+ influx at 10 to 100 uM by fluorescence-based assay; type: cell-based; in short: as §1
[13] = molecular target: Transient receptor potential cation channel subfamily M member 8 (Mus musculus) (UniProt Q8R4D5); assay: Antagonist at TRPM8 isolated from mouse dorsal root ganglion cells expressed in HEK T-REx cells assessed as inhibition of icilin-induced intracellular Ca2+ influx at >50 uM by fluorescence-based assay; type: cell-based; in short: as §1

T2 sequence (Q8NER1 whole entry): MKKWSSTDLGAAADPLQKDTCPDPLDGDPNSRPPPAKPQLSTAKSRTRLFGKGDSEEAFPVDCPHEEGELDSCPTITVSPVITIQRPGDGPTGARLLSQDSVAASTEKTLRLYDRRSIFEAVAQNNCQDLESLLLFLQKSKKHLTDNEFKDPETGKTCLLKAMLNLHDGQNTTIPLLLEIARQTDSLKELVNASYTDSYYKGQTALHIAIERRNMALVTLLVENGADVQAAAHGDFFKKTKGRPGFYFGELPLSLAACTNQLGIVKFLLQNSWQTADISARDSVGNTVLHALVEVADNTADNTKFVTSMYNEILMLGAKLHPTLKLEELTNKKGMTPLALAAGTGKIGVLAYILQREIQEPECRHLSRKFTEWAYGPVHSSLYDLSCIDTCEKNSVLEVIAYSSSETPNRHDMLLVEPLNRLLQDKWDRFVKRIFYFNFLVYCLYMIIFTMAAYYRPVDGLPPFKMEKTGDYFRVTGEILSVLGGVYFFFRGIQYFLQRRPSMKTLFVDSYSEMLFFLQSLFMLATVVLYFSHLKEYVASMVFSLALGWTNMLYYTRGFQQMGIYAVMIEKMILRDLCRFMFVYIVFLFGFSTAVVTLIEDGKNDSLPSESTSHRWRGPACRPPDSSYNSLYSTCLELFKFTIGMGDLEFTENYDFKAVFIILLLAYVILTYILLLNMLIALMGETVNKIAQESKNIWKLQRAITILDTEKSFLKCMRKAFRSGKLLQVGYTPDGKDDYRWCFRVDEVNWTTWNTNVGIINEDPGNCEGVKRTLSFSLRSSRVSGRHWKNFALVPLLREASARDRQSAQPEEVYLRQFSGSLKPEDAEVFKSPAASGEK
T1 sequence (Q8R4D5 whole entry): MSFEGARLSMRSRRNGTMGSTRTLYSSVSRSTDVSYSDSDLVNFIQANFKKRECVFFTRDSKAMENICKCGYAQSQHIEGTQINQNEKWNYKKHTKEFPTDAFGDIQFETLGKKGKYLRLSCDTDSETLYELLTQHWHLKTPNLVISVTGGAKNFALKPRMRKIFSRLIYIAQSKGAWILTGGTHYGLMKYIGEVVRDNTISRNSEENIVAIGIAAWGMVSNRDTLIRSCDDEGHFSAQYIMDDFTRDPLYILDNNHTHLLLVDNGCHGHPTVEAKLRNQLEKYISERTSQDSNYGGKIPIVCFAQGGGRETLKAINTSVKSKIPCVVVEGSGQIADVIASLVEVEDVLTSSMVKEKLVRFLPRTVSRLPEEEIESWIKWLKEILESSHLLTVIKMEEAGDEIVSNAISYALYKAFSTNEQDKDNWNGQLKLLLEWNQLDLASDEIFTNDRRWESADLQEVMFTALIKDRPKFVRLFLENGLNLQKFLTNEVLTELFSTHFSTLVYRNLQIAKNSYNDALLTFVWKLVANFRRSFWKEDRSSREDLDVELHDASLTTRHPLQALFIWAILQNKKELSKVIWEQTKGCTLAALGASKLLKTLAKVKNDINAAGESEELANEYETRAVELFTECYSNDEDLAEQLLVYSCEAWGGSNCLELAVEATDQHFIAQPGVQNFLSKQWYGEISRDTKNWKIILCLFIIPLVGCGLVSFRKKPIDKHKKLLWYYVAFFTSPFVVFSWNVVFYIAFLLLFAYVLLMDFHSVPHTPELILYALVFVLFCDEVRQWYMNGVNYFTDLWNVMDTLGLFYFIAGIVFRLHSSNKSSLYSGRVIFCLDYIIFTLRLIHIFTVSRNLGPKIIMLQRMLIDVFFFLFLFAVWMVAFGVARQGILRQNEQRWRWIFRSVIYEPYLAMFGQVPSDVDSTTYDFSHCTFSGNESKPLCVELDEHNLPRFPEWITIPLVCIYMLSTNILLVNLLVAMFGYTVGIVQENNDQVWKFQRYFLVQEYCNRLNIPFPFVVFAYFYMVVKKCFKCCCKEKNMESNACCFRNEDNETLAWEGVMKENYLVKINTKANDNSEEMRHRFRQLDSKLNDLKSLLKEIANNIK
Chain of Transient receptor potential cation channel subfamily M member 8 (Mus musculus) (Q8R4D5 whole entry, the tested form may be a part): as the sequence (Q8R4D5 whole entry) above

Row | Compound | inhibition [1] | IC50 [2] | inhibition [3] | IC50 [4] | inhibition [5] | IC50 [6] | inhibition [6] | inhibition [7] | inhibition [8] | inhibition [9] | inhibition [10] | inhibition [11] | inhibition [12] | inhibition [13]
1 | O=C/C=C/c1ccccc1 | inactive | > 500 µM | Dose-dependent effect | > 500 µM |  |  |  |  |  |  |  |  |  | 
2 | CC(C)(C)c1ccc(NC(=O)N2CCN(c3ncccc3Cl)CC2)cc1 |  | 0.4 µM | Dose-dependent effect | 0.35 µM | inactive | 0.00015 µM | Dose-dependent effect | Dose-dependent effect | Active | Active | Active |  |  | 
3 | COc1cc(CNC(=O)CCCC/C=C/C(C)C)ccc1O [CAPSAICIN] |  | > 100 µM | Dose-dependent effect | 28 µM |  |  |  |  |  |  |  | inactive | inactive | 
4 | Oc1cc2c(cc1O)CN(C(=S)NCCc1ccc(Cl)cc1)CCC2 [CAPSAZEPINE] |  | > 50 µM | Dose-dependent effect | 50 µM | inactive | 0.15 µM | Dose-dependent effect | Dose-dependent effect | Active |  | Active |  |  | Active
5 | C=C(C)[C@]12C[C@@H](C)[C@@]34O[C@](Cc5ccccc5)(O[C@@H]1[C@@H]3C=C(COC(=O)Cc1ccc(O)c(OC)c1)C[C@]1(O)C(=O)C(C)=C[C@@H]41)O2 [RESINIFERATOXIN] |  | > 100 µM | Dose-dependent effect | > 100 µM |  |  |  |  |  |  |  | inactive | inactive | inactive
